Molecules are shown by their SMILES.

In general, EC50 refers to the concentration that produces a half-maximal response. Broadly, the CC50 is the concentration at which the toxic effect on the cells reaches its halfway point. In general, IC50 refers to the concentration that inhibits the measured activity by half.

Data set [1] can be described thus: Selectivity index, ratio of CC50 for cytotoxicity against African green monkey Vero E6 cells to EC50 for antiviral activity against SARS-COV2/NL/2020 infected in African green monkey Vero E6 cells. The note with it: read-out: Ratio CC50/EC50. It counts as toxicity, cell-based, Vero C1008.
In data set [2] the test system is SARS-CoV-2. Nature of the data set: Antiviral activity against SARS-COV2/Padova/2020 infected in African green monkey Vero E6 cells assessed as inhibition of plaque formation measured after 3 days by Plaque reduction assay. As to conditions: Severe acute respiratory syndrome coronavirus 2, Padova/2020, Vero C1008, 72 h. The class given is functional, organism-based.

Data set [3] concerns SARS-CoV-2. The data set is described as follows: Antiviral activity against SARS-CoV-2/NL/2020 infected in African green monkey Vero E6 cells assessed as inhibition of plaque formation measured after 3 days by Plaque reduction assay. The class given is functional, organism-based. As to conditions: Severe acute respiratory syndrome coronavirus 2, NL/2020, Vero C1008, 72 h. Background: Plaque reduction counts the foci of infection that form in a cell layer.

For another data set, the system named is Vero C1008. The data set is described as follows: Cytotoxicity against African green monkey Vero E6 cells assessed as reduction of cell viability measured after 72 hrs by MTT assay. As to conditions: chlorocebus sabaeus, vero c1008, 72 h. The class given is cell-based. A digest of the protocol: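 Uninfected Vero E6 cells were exposed to compound for 72 h and viability read by MTT. CC50 is the concentration reducing viability by 50%.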

Data set [4] is described as follows: Selectivity index, ratio of CC50 for cytotoxicity against African green monkey Vero E6 cells to EC50 for antiviral activity against SARS-COV2/Padova/2020 infected in African green monkey Vero E6 cells. It counts as toxicity, cell-based, Vero C1008. The note with it: read-out: Ratio CC50/EC50.
Another data set concerns Human coronavirus 229E. The data set is described as follows: Antiviral activity against Human coronavirus 229E infected in human MRC5 cells assessed as inhibition of plaque formation measured after 3 days by Plaque reduction assay. The class given is functional, organism-based. The note with it: MRC5, 72 h. A digest of the protocol: (§1)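 MRC-5 cells were seeded at 6×10^4 per well and infected the next day with 80 PFU per well. After the inoculum was removed, the overlay held graded compound concentrations, 3% FBS and 0.6% methylcellulose. Monolayers were fixed and stained after 3 days, and plaques counted. EC50 is the concentration giving 50% plaque inhibition, with 95% profile-likelihood CI. n = 3 independent experiments in duplicate.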

A further data set has as its system MRC5. The data set is described as follows: Cytotoxicity against human MRC5 cells assessed as reduction in cell viability measured after 72 hrs by MTT assay. The class given is cell-based. The note with it: mrc5, 72 h. A digest of the protocol: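 MRC-5 cells were exposed to compound for 72 h and viability read by MTT. CC50 is the concentration reducing viability by 50%.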

For another data set, the system named is Human coronavirus OC43. The data set is described as follows: Antiviral activity against Human coronavirus OC43 infected in human MRC5 cells assessed as inhibition of plaque formation measured after 3 days by Plaque reduction assay. The note with it: Betacoronavirus 1, MRC5, 72 h. The class given is functional, cell-based. A digest of the protocol:
as §1

For data set [5], the system named is SARS-CoV-2. The data set is described as follows: Antiviral activity against SARS-CoV-2 infected in African green monkey Vero E6 cells assessed as reduction in virus induced cytopathic effect measured after 4 days by MTT assay. The class given is functional, organism-based. As to conditions: Severe acute respiratory syndrome coronavirus 2, Vero C1008, 96 h.

The next data set concerns SARS-CoV. Nature of the data set: Antiviral activity against SARS-CoV infected in African green monkey Vero E6 cells assessed as inhibition of viral replication. It counts as functional, organism-based. The note with it: Severe acute respiratory syndrome-related coronavirus, Vero C1008.
The next data set has as its system Canine coronavirus. The data set is described as follows: Antiviral activity against Canine coronavirus infected in dog A-72 cells assessed as inhibition of viral replication. It counts as functional, cell-based. The note with it: Alphacoronavirus 1, A-72.
Data set [6] is described as follows: Cytotoxicity against African green monkey Vero E6 cells infected with SARS-CoV-2 assessed as reduction of cell viability measured after 48 hrs by MTT assay. It counts as cell-based, Vero C1008. The note with it: chlorocebus sabaeus. (In general: Tetrazolium assays rely on reduction of a dye to a coloured formazan, in cell work by metabolically active cells.)

Turning to `COc1ccc2c(c1)c(CC(=O)NCCCCC(=O)N[C@H](C(=O)N1C[C@H](O)C[C@H]1C(=O)N[C@@H](C)c1ccc(-c3scnc3C)cc1)C(C)(C)C)c(C)n2C(=O)c1ccc(Cl)cc1`, the selectivity ratio in data set [1] and in data set [4] was more than 4 each time. For the same compound, the concentration for a half-maximal effect (EC50) in the data set on SARS-CoV-2 [2] and in the data set on SARS-CoV-2 [3] was more than 50 µM throughout. Besides, in the data set with Vero C1008, the CC50 was more than 200 µM.

On to `COc1ccc2c(c1)c(CC(=O)NCCN1CCN(C(=O)CCC(=O)N[C@H](C(=O)N3C[C@H](O)C[C@H]3C(=O)N[C@@H](C)c3ccc(-c4scnc4C)cc3)C(C)(C)C)CC1)c(C)n2C(=O)c1ccc(Cl)cc1`, for which the EC50 in the data set on Human coronavirus 229E came out at 3.2 µM; in the data set with SARS-CoV-2 [2], 29.8 µM; in the data set on SARS-CoV-2 [3], 21.5 µM; in the data set with Human coronavirus OC43, 2.5 µM. Moreover, the values for the selectivity ratio in [1] and in data set [4] were more than 12 and more than 8, respectively. Besides, the CC50 with MRC5 is 238 µM; in the data set with Vero C1008 it was more than 250 µM.

For the compound `COc1ccc2c(c1)c(CC(=O)NCCOCCOCC(=O)N[C@H](C(=O)N1C[C@H](O)C[C@H]1C(=O)N[C@@H](C)c1ccc(-c3scnc3C)cc1)C(C)(C)C)c(C)n2C(=O)c1ccc(Cl)cc1`, the selectivity ratio in [1] and in data set [4] was more than 4 throughout. Also, the EC50 in the data set with SARS-CoV-2 [2] and in the data set with SARS-CoV-2 [3] was more than 50 µM in each case. Further, the 50% cytotoxic concentration (CC50) in the data set on Vero C1008 is more than 200 µM.

Turning to `COc1ccc2c(c1)c(CC(=O)NCCCCCCC(=O)N[C@H](C(=O)N1C[C@H](O)C[C@H]1C(=O)N[C@@H](C)c1ccc(-c3scnc3C)cc1)C(C)(C)C)c(C)n2C(=O)c1ccc(Cl)cc1`, the EC50 in the data set with Human coronavirus 229E is 36.5 µM; in the data set with SARS-CoV-2 [2] it was 25.4 µM; with SARS-CoV-2 [3], 18.1 µM; in the data set on Human coronavirus OC43 it was 4.7 µM. Besides, the selectivity ratio in data set [1] was more than 11; in [4] it was more than 8. For the same compound, the CC50 with MRC5 was more than 250 µM; in the data set with Vero C1008, more than 200 µM.

As for `COc1ccc2c(c1)c(CC(=O)O)c(C)n2C(=O)c1ccc(Cl)cc1` [INDOMETHACIN], the selectivity ratio in data set [1] was more than 5. Also, the EC50 was more than 400 µM in the data set on SARS-CoV-2 [5] and 94.9 µM with SARS-CoV-2 [3]. The IC50 in the data set on SARS-CoV was 50 µM; in the data set with Canine coronavirus, 5 µM. Moreover, the 50% cytotoxic concentration (CC50) in the data set with Vero C1008 was more than 500 µM. The LC50 in the data set with Canine coronavirus (read-out: LD50 (the source's name)) was 550 µM. For the same compound, in data set [6], the CC50 at 48 h is more than 100 µM.

For the compound `CCC(CC)COC(=O)[C@H](C)N[P@](=O)(OC[C@H]1O[C@@](C#N)(c2ccc3c(N)ncnn23)[C@H](O)[C@@H]1O)Oc1ccccc1` [REMDESIVIR], the values for the selectivity ratio in [1] and in [4] were 2490 and 1490, respectively. Further, the 50% effective concentration (EC50) in the data set with SARS-CoV-2 [2] is 0.25 µM; with SARS-CoV-2 [3], 0.15 µM. In the data set on Vero C1008, the 50% cytotoxic concentration (CC50) amounted to 373 µM.

These data come from ChEMBL document CHEMBL5036342, “Indomethacin-based PROTACs as pan-coronavirus antiviral agents” (Eur J Med Chem, 2021).
